Activity calls are given as the source filed them. The rule behind the calls is not given here.
Experiments:
Aromatase [1] = target: T1, Aromatase (Homo sapiens, UniProt P11511); experiment: Inhibition of recombinant human aromatase preincubated for 10 mins followed by substrate and beta-NADP+ addition and measured for 60 mins by fluorescence based assay
T1 sequence (P11511 whole entry): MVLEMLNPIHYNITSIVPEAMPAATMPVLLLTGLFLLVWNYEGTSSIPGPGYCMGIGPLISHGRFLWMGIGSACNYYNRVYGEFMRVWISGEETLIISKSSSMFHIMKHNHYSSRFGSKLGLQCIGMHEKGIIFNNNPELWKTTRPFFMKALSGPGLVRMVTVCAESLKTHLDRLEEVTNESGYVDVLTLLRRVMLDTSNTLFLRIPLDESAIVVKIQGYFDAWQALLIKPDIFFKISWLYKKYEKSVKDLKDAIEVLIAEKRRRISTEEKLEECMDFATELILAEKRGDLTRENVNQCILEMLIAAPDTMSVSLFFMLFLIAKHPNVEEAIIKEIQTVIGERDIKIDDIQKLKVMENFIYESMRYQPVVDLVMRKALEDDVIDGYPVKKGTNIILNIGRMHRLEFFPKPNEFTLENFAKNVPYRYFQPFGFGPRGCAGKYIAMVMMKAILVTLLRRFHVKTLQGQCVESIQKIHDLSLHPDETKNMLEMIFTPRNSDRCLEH
Summary of the method: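 Recombinant human aromatase with NADPH-generating system in aromatase assay buffer. Compounds tested at 1000, 100, 10, 1 and 0.1 nM, DMSO final ≤0,25% (v/v). Preincubated 37°C for 10 min, then fluorogenic substrate/β-NADP+ added. Fluorescence read at 488/527 nm for 60 min.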

MCF-10A = experiment: Cytotoxicity against human MCF-10A cells assessed as inhibition of cell growth upto 50 uM incubated for 72 hrs by cell counting analysis; format: toxicity, cell-based
Summary of the method: (§1)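 Cells seeded in duplicate (50.000 cells/well for MCF-7 and MDA-MB-231, 90.000 cells/well for MCF-10A). 24 h later exposed 72 h to 50-0.1 μM compound, with or without 1 μM testosterone; medium and treatments replaced at 48 h. Cells harvested with trypsin and counted with a cell counter. Three experiments.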

MDA-MB-231 = experiment: Antiproliferative activity against estrogen negative human MDA-MB-231 cells assessed as inhibition of cell growth upto 50 uM incubated for 72 hrs by cell counting analysis; format: functional, cell-based; summary of the method: as §1
MCF7 = experiment: Antiproliferative activity against estrogen positive human MCF7 cells assessed as inhibition of cell growth upto 50 uM incubated for 72 hrs by cell counting analysis; format: functional, cell-based; summary of the method: as §1
Aromatase [2] = target: T1, Aromatase; experiment: Inhibition of human placental microsome aromatase using androstenedione as substrate assessed as reduction in 3H2O formation preincubated for 5 mins in presence of NADPH followed by microsomal protein addition and measured after 3 hrs; format: microsomes, Placenta

With `CCC#CCOc1ccc(C(=O)c2ccc(Cn3ccnc3)cc2)cc1` the IC50 (Aromatase [1]) was 1420 nM, the Activity (MCF-10A) was “Non-Toxic” and the inhibition (MDA-MB-231) was “inactive”. For the same molecule, the inhibition (MCF7) was “inactive”.

With `CCCCCOc1ccc(C(=O)c2cccc(Cn3ccnc3)c2)cc1` the IC50 (Aromatase [1]) was 42 nM, the Activity (MCF-10A) was “Non-Toxic” and the inhibition (MDA-MB-231) was “inactive”. The inhibition (MCF7) was “inactive”.

`COc1ccc(C(=O)c2cccc(Cn3ccnc3)c2)cc1` was tested, and the IC50 (Aromatase [1]) was 13 nM, the Activity (MCF-10A) was “Non-Toxic” and the inhibition (MDA-MB-231) was “inactive”. For the same molecule, the inhibition (MCF7) was “inactive”.

For `O=C(c1ccc(O)cc1)c1ccc(Cn2ccnc2)cc1`, the IC50 (Aromatase [2]) was 1100 nM.

In the case of `CCC#CCOc1ccc(C(=O)c2cccc(Cn3ccnc3)c2)cc1`, the IC50 (Aromatase [1]) is reported as 9 nM, the Activity (MCF-10A) is reported as “Non-Toxic” and the inhibition (MDA-MB-231) is reported as “inactive”. The inhibition (MCF7) was “inactive”.

With `CCCOc1ccc(C(=O)c2ccc(Cn3ccnc3)cc2)cc1` the IC50 (Aromatase [1]) was 374 nM, the Activity (MCF-10A) was “Non-Toxic” and the inhibition (MDA-MB-231) was “inactive”. For the same molecule, the inhibition (MCF7) was “inactive”.

`COc1ccc(C(=O)c2ccc(Cn3ccnc3)cc2)cc1` gave an IC50 (Aromatase [2]) of 238 nM.

`CCCOc1ccc(C(=O)c2cccc(Cn3ccnc3)c2)cc1` was tested, and the IC50 (Aromatase [1]) was 2 nM, the Activity (MCF-10A) was “Non-Toxic” and the inhibition (MDA-MB-231) was “inactive”. The inhibition (MCF7) was “inactive”.

With `C#CCOc1ccc(C(=O)c2ccc(Cn3ccnc3)cc2)cc1` the IC50 (Aromatase [1]) was 210 nM, the Activity (MCF-10A) was “Non-Toxic” and the inhibition (MDA-MB-231) was “inactive”. The inhibition (MCF7) was “inactive”.

With `C#CCOc1ccc(C(=O)c2cccc(Cn3ccnc3)c2)cc1` the IC50 (Aromatase [1]) was 650 nM, the Activity (MCF-10A) was “Non-Toxic” and the inhibition (MDA-MB-231) was “inactive”. For the same molecule, the inhibition (MCF7) was “inactive”.

`O=C(c1ccc(Cn2ccnc2)cc1)c1ccc(-c2ccccc2)cc1` gave an IC50 (Aromatase [2]) of 2530 nM.

For `CCCCCOc1ccc(C(=O)c2ccc(Cn3ccnc3)cc2)cc1`, the IC50 (Aromatase [1]) was 1300 nM, the Activity (MCF-10A) was “Non-Toxic” and the inhibition (MDA-MB-231) was “inactive”. For the same molecule, the inhibition (MCF7) was “inactive”.

`O=C(c1ccc(O)cc1)c1cccc(Cn2ccnc2)c1` was tested, and the IC50 (Aromatase [1]) was 13 nM, the Activity (MCF-10A) was “Non-Toxic” and the inhibition (MDA-MB-231) was “inactive”. The inhibition (MCF7) was “inactive”.

Reference: ChEMBL document CHEMBL5247591, “Single-digit nanomolar inhibitors lock the aromatase active site via a dualsteric targeting strategy” (Eur J Med Chem, 2022)
